Assay results as given in PMC7825275 (Cancer chemotherapy and pharmacology, 2019).

Test system: patients with advanced solid tumors
Assay: Toxicity by grade
Assay type: in vivo, human
Details: first cycle including veliparib with carboplatin and paclitaxel, n=73
Procedure, shortened: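 Adverse events were tabulated descriptively as maximum grade in three groups: the chemotherapy-only lead-in cycle, the first veliparib-containing cycle, and all cycles. CBC and serum chemistry including liver function tests were drawn weekly during cycles 1–2, then at the start of every cycle. Veliparib was oral, twice daily on days 1–7; carboplatin/paclitaxel were IV every 21 days.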

C[C@]1(c2nc3c(C(N)=O)cccc3[nH]2)CCCN1 [veliparib]
Alanine aminotransferase increased, Any Grade: 2 (3) number of patients (%)
Alanine aminotransferase increased, Grade 1: 2 (3) number of patients (%)
Alanine aminotransferase increased, Grade 2: 0 number of patients (%)
Alanine aminotransferase increased, Grade 3: 0 number of patients (%)
Alanine aminotransferase increased, Grade 4: 0 number of patients (%)
Alkaline phosphatase increased, Any Grade: 2 (3) number of patients (%)
Alkaline phosphatase increased, Grade 1: 1 (1) number of patients (%)
Alkaline phosphatase increased, Grade 2: 1 (1) number of patients (%)
Alkaline phosphatase increased, Grade 3: 0 number of patients (%)
Alkaline phosphatase increased, Grade 4: 0 number of patients (%)
Allergic reaction, Any Grade: 3 (4) number of patients (%)
Allergic reaction, Grade 1: 2 (3) number of patients (%)
Allergic reaction, Grade 2: 0 number of patients (%)
Allergic reaction, Grade 3: 0 number of patients (%)
Allergic reaction, Grade 4: 1 (1) number of patients (%)
Alopecia, Any Grade: 17 (23) number of patients (%)
Alopecia, Grade 1: 13 (18) number of patients (%)
Alopecia, Grade 2: 4 (5) number of patients (%)
Alopecia, Grade 3: 0 number of patients (%)
Alopecia, Grade 4: 0 number of patients (%)
Anemia, Any Grade: 24 (33) number of patients (%)
Anemia, Grade 1: 4 (5) number of patients (%)
Anemia, Grade 2: 18 (25) number of patients (%)
Anemia, Grade 3: 2 (3) number of patients (%)
Anemia, Grade 4: 0 number of patients (%)
Anorexia, Any Grade: 4 (5) number of patients (%)
Anorexia, Grade 1: 4 (5) number of patients (%)
Anorexia, Grade 2: 0 number of patients (%)
Anorexia, Grade 3: 0 number of patients (%)
Anorexia, Grade 4: 0 number of patients (%)
Anxiety, Any Grade: 1 (1) number of patients (%)
Anxiety, Grade 1: 1 (1) number of patients (%)
Anxiety, Grade 2: 0 number of patients (%)
Anxiety, Grade 3: 0 number of patients (%)
Anxiety, Grade 4: 0 number of patients (%)
Any adverse event, Any Grade: 67 (92) number of patients (%)
Any adverse event, Grade 1: 57 (78) number of patients (%)
Any adverse event, Grade 2: 46 (63) number of patients (%)
Any adverse event, Grade 3: 34 (47) number of patients (%)
Any adverse event, Grade 4: 26 (36) number of patients (%)
Arthralgia, Any Grade: 6 (8) number of patients (%)
Arthralgia, Grade 1: 5 (7) number of patients (%)
Arthralgia, Grade 2: 1 (1) number of patients (%)
Arthralgia, Grade 3: 0 number of patients (%)
Arthralgia, Grade 4: 0 number of patients (%)
Aspartate aminotransferase increased, Any Grade: 2 (3) number of patients (%)
Aspartate aminotransferase increased, Grade 1: 2 (3) number of patients (%)
Aspartate aminotransferase increased, Grade 2: 0 number of patients (%)
Aspartate aminotransferase increased, Grade 3: 0 number of patients (%)
Aspartate aminotransferase increased, Grade 4: 0 number of patients (%)
Blood bilirubin increased, Any Grade: 1 (1) number of patients (%)
Blood bilirubin increased, Grade 1: 1 (1) number of patients (%)
Blood bilirubin increased, Grade 2: 0 number of patients (%)
Blood bilirubin increased, Grade 3: 0 number of patients (%)
Blood bilirubin increased, Grade 4: 0 number of patients (%)
Bone pain, Any Grade: 1 (1) number of patients (%)
Bone pain, Grade 1: 1 (1) number of patients (%)
Bone pain, Grade 2: 0 number of patients (%)
Bone pain, Grade 3: 0 number of patients (%)
Bone pain, Grade 4: 0 number of patients (%)
Chills, Any Grade: 1 (1) number of patients (%)
Chills, Grade 1: 1 (1) number of patients (%)
Chills, Grade 2: 0 number of patients (%)
Chills, Grade 3: 0 number of patients (%)
Chills, Grade 4: 0 number of patients (%)
Constipation, Any Grade: 6 (8) number of patients (%)
Constipation, Grade 1: 4 (5) number of patients (%)
Constipation, Grade 2: 2 (3) number of patients (%)
Constipation, Grade 3: 0 number of patients (%)
Constipation, Grade 4: 0 number of patients (%)
Cough, Any Grade: 2 (3) number of patients (%)
Cough, Grade 1: 2 (3) number of patients (%)
Cough, Grade 2: 0 number of patients (%)
Cough, Grade 3: 0 number of patients (%)
Cough, Grade 4: 0 number of patients (%)
Creatinine increased, Any Grade: 3 (4) number of patients (%)
Creatinine increased, Grade 1: 3 (4) number of patients (%)
Creatinine increased, Grade 2: 0 number of patients (%)
Creatinine increased, Grade 3: 0 number of patients (%)
Creatinine increased, Grade 4: 0 number of patients (%)
Cytokine release syndrome, Any Grade: 1 (1) number of patients (%)
Cytokine release syndrome, Grade 1: 0 number of patients (%)
Cytokine release syndrome, Grade 2: 1 (1) number of patients (%)
Cytokine release syndrome, Grade 3: 0 number of patients (%)
Cytokine release syndrome, Grade 4: 0 number of patients (%)
Dehydration, Any Grade: 1 (1) number of patients (%)
Dehydration, Grade 1: 0 number of patients (%)
Dehydration, Grade 2: 1 (1) number of patients (%)
Dehydration, Grade 3: 0 number of patients (%)
Dehydration, Grade 4: 0 number of patients (%)
Diarrhea, Any Grade: 5 (7) number of patients (%)
Diarrhea, Grade 1: 5 (7) number of patients (%)
Diarrhea, Grade 2: 0 number of patients (%)
Diarrhea, Grade 3: 0 number of patients (%)
Diarrhea, Grade 4: 0 number of patients (%)
Dizziness, Any Grade: 3 (4) number of patients (%)
Dizziness, Grade 1: 3 (4) number of patients (%)
Dizziness, Grade 2: 0 number of patients (%)
Dizziness, Grade 3: 0 number of patients (%)
Dizziness, Grade 4: 0 number of patients (%)
Dry mouth, Any Grade: 2 (3) number of patients (%)
Dry mouth, Grade 1: 2 (3) number of patients (%)
Dry mouth, Grade 2: 0 number of patients (%)
Dry mouth, Grade 3: 0 number of patients (%)
Dry mouth, Grade 4: 0 number of patients (%)
Dysesthesia, Any Grade: 1 (1) number of patients (%)
Dysesthesia, Grade 1: 1 (1) number of patients (%)
Dysesthesia, Grade 2: 0 number of patients (%)
Dysesthesia, Grade 3: 0 number of patients (%)
Dysesthesia, Grade 4: 0 number of patients (%)
Dysgeusia, Any Grade: 2 (3) number of patients (%)
Dysgeusia, Grade 1: 2 (3) number of patients (%)
Dysgeusia, Grade 2: 0 number of patients (%)
Dysgeusia, Grade 3: 0 number of patients (%)
Dysgeusia, Grade 4: 0 number of patients (%)
Dyspepsia, Any Grade: 3 (4) number of patients (%)
Dyspepsia, Grade 1: 2 (3) number of patients (%)
Dyspepsia, Grade 2: 1 (1) number of patients (%)
Dyspepsia, Grade 3: 0 number of patients (%)
Dyspepsia, Grade 4: 0 number of patients (%)
Dysphagia, Any Grade: 2 (3) number of patients (%)
Dysphagia, Grade 1: 2 (3) number of patients (%)
Dysphagia, Grade 2: 0 number of patients (%)
Dysphagia, Grade 3: 0 number of patients (%)
Dysphagia, Grade 4: 0 number of patients (%)
Dyspnea, Any Grade: 3 (4) number of patients (%)
Dyspnea, Grade 1: 2 (3) number of patients (%)
Dyspnea, Grade 2: 1 (1) number of patients (%)
Dyspnea, Grade 3: 0 number of patients (%)
Dyspnea, Grade 4: 0 number of patients (%)
Edema limbs, Any Grade: 3 (4) number of patients (%)
Edema limbs, Grade 1: 3 (4) number of patients (%)
Edema limbs, Grade 2: 0 number of patients (%)
Edema limbs, Grade 3: 0 number of patients (%)
Edema limbs, Grade 4: 0 number of patients (%)
Erythema multiforme, Any Grade: 1 (1) number of patients (%)
Erythema multiforme, Grade 1: 0 number of patients (%)
Erythema multiforme, Grade 2: 1 (1) number of patients (%)
Erythema multiforme, Grade 3: 0 number of patients (%)
Erythema multiforme, Grade 4: 0 number of patients (%)
Esophagitis, Any Grade: 1 (1) number of patients (%)
Esophagitis, Grade 1: 1 (1) number of patients (%)
Esophagitis, Grade 2: 0 number of patients (%)
Esophagitis, Grade 3: 0 number of patients (%)
Esophagitis, Grade 4: 0 number of patients (%)
Fatigue, Any Grade: 27 (37) number of patients (%)
Fatigue, Grade 1: 18 (24) number of patients (%)
Fatigue, Grade 2: 5 (7) number of patients (%)
Fatigue, Grade 3: 4 (5) number of patients (%)
Fatigue, Grade 4: 0 number of patients (%)
Febrile neutropenia, Any Grade: 5 (7) number of patients (%)
Febrile neutropenia, Grade 1: 0 number of patients (%)
Febrile neutropenia, Grade 2: 0 number of patients (%)
Febrile neutropenia, Grade 3: 3(4) number of patients (%)
Febrile neutropenia, Grade 4: 2 (3) number of patients (%)
Fever, Any Grade: 3 (4) number of patients (%)
Fever, Grade 1: 2 (3) number of patients (%)
Fever, Grade 2: 0 number of patients (%)
Fever, Grade 3: 1 (1) number of patients (%)
